In ChEMBL document CHEMBL5331111, “Synthetic Biology Facilitates Semisynthetic Development of Type V Glycopeptide Antibiotics Targeting Vancomycin-Resistant Enterococcus” (J Med Chem, 2023):
Values after ≈ are worked out from the molar mass of the structure shown. Active and inactive are the calls of the source. The rule behind the calls is not given here.

Key:
[1] = Cytotoxicity against HEK293 cells assessed as inhibition of cell growth incubated for 48 hrs by Cell-Titer Glo reagent based analysis; type: toxicity; conditions: human
Method in brief: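 HEK293 cells seeded at 7500 cells/well in DMEM with 10% FBS, 2 mM glutamine and pen/strep, and left 18 h at 37 °C under 5% CO2. Compound then added at 1% final DMSO and incubated 48 h. Viability read by CellTiter-Glo luminescence and normalized to DMSO-only wells. Curves fitted by 4PL constrained to 0–1.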

[2] = Hemolytic activity in human RBC incubated for 1 hr by absorbance based analysis; type: toxicity, cell-based, Erythrocyte; conditions: red blood cells (erythrocytes)
Method in brief: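 Human K2-EDTA blood RBCs washed twice in 150 mM NaCl, resuspended in PBS pH 7.4, then diluted 1:50. Incubated with compound at 1% final DMSO for 1 h at 37 °C and pelleted at 500g for 5 min. Supernatant absorbance read at 540 nm. Controls were DMSO-only and a Triton X-100 dilution series (20% to 0.02%).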

Staphylococcus aureus = assay: Antibacterial activity against Staphylococcus aureus ATCC 33591 assessed as reduction in bacterial growth by Mueller-Hinton broth based assay; type: functional
Method in brief: (§1)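 Broth MIC by standard procedure in Mueller-Hinton broth, for both B. subtilis 168 and S. aureus ATCC 33591.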

Enterococcus faecalis = assay: Antibacterial activity against vancomycin-resistant Enterococcus faecalis ATCC 51299 assessed as inhibition of bacterial growth by Mueller-Hinton broth based assay; type: functional
Enterococcus faecium [3] = assay: Antibacterial activity against vancomycin-resistant Enterococcus faecium ATCC 700221 assessed as inhibition of bacterial growth by Mueller-Hinton broth based assay; type: functional
Enterococcus faecium [4] = assay: Antibacterial activity against Vancomycin-resistant Enterococcus faecium ATCC 700221 infected in cyclophosphamide induced neutropenic thigh infection CD-1 mouse model assessed as increase in survival rate at 50 mg/kg, ip qid measured after 24 hrs post-infection; type: functional, organism-based
Method in brief: (§2)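 Female CD-1 mice, 6–10 weeks old, made neutropenic with i.p. cyclophosphamide (150 mg/kg day 4, 100 mg/kg day 1). About 1 × 10^6 CFU of E. faecium ATCC 700221, grown in BHI with vancomycin, were injected into each thigh. Dosing was i.p. at 1, 3, 5 and 20 h post-infection, in PEG400/DMSO/H₂O (45/5/50) vehicle, with vehicle controls. Mice were euthanized at 24 h.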

Enterococcus faecium [5] = assay: Antibacterial activity against Vancomycin-resistant Enterococcus faecium ATCC 700221 infected in cyclophosphamide induced neutropenic thigh infection CD-1 mouse model assessed as reduction in weight loss at 50 mg/kg, ip qid measured after 24 hrs post-infection; type: functional, organism-based; method in brief: as §2
Bacillus subtilis = assay: Antibacterial activity against Bacillus subtilis 168 assessed as reduction in bacterial growth by Mueller-Hinton broth based assay; type: functional; method in brief: as §1
[6] = tested on: Mycolicibacterium smegmatis; assay: Antimycobacterial activity against Mycobacterium smegmatis MC2 155 assessed as inhibition of bacterial growth measured after 2 days by resazurin dye based analysis; type: functional; conditions: MC2 155, 48 h, time 2 day
Method in brief: (§3)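 Strains grown in 7H9 broth with 0.2% glycerol, 10% OADC and 0.05% Tween-80. Inoculum was about 5 × 10^5 CFU/mL, checked by plating on 7H10/OADC agar to be 3–8 × 10^5. Read at 2 days for M. smegmatis and 7 days for M. tuberculosis H37Ra, M. bovis and M. avium. Resazurin 30 μg/mL was then added for one further day. Values are averages of at least two experiments.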

[7] = tested on: Mycobacteroides abscessus; assay: Antimycobacterial activity against Mycobacterium abscessus ATCC 19977 assessed as inhibition of bacterial growth measured after 2 days by resazurin dye based analysis; type: functional; conditions: ATCC 19977, 48 h, time 2 day
Method in brief: (§4)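 Cultured in 7H9 with 0.2% glycerol, 10% OADC and 0.05% Tween-80. Inoculum diluted to ~5 × 10^5 CFU/mL and confirmed at 3–8 × 10^5 by plating on 7H10 agar. Growth read at 2 days, then 30 μg/mL resazurin added for one more day. Values averaged from at least two experiments.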

[8] = Antimycobacterial activity against Mycobacterium avium subsp. avium ATCC 25291 assessed as inhibition of bacterial growth measured after 7 days by resazurin dye based analysis; type: functional; conditions: ATCC 25291, 168 h, time 7 day; method in brief: as §3
[9] = tested on: Mycolicibacterium fortuitum; assay: Antimycobacterial activity against Mycobacterium fortuitum ATCC 6891 assessed as inhibition of bacterial growth measured after 2 days by resazurin dye based analysis; type: functional; conditions: ATCC 6891, 48 h, time 2 day; method in brief: as §4
[10] = tested on: Mycobacterium tuberculosis; assay: Antimycobacterial activity against Mycobacterium tuberculosis H37Ra assessed as inhibition of bacterial growth measured after 7 days by resazurin dye based analysis; type: functional; conditions: 168 h, time 7 day; method in brief: as §3
Enterococcus faecium [11] = assay: Antibacterial activity against Enterococcus faecium WCC 0491 assessed as inhibition of bacterial growth by Mueller-Hinton broth based assay; type: functional
Enterococcus faecium [12] = assay: Antibacterial activity against Enterococcus faecium WCC 0533 assessed as inhibition of bacterial growth by Mueller-Hinton broth based assay; type: functional
Enterococcus faecium [13] = assay: Antibacterial activity against Enterococcus faecium WCC 0545 assessed as inhibition of bacterial growth by Mueller-Hinton broth based assay; type: functional
Enterococcus faecium [14] = assay: Antibacterial activity against Enterococcus faecium WCC 0498 assessed as inhibition of bacterial growth by Mueller-Hinton broth based assay; type: functional
Enterococcus faecium [15] = assay: Antibacterial activity against Enterococcus faecium WCC 0516 assessed as inhibition of bacterial growth by Mueller-Hinton broth based assay; type: functional
Enterococcus faecium [16] = assay: Antibacterial activity against Enterococcus faecium WCC 0534 assessed as inhibition of bacterial growth by Mueller-Hinton broth based assay; type: functional
Enterococcus gallinarum = assay: Antibacterial activity against vancomycin-resistant Enterococcus gallinarum ATCC 49573 assessed as inhibition of bacterial growth by Mueller-Hinton broth based assay; type: functional
Enterococcus faecium [17] = assay: Antibacterial activity against Enterococcus faecium WCC 0495 assessed as inhibition of bacterial growth by Mueller-Hinton broth based assay; type: functional
Enterococcus faecium [18] = assay: Antibacterial activity against Enterococcus faecium WCC 0586 assessed as inhibition of bacterial growth by Mueller-Hinton broth based assay; type: functional
Enterococcus faecium [19] = assay: Antibacterial activity against Enterococcus faecium WCC 0558 assessed as inhibition of bacterial growth by Mueller-Hinton broth based assay; type: functional
Enterococcus faecium [20] = assay: Antibacterial activity against Enterococcus faecium WCC 0524 assessed as inhibition of bacterial growth by Mueller-Hinton broth based assay; type: functional
Enterococcus faecium [21] = assay: Antibacterial activity against Enterococcus faecium WCC 0500 assessed as inhibition of bacterial growth by Mueller-Hinton broth based assay; type: functional
Enterococcus faecium [22] = assay: Antibacterial activity against Enterococcus faecium WCC 0502 assessed as inhibition of bacterial growth by Mueller-Hinton broth based assay; type: functional
Enterococcus faecium [23] = assay: Antibacterial activity against Enterococcus faecium WCC 0537 assessed as inhibition of bacterial growth by Mueller-Hinton broth based assay; type: functional
Enterococcus faecium [24] = assay: Antibacterial activity against Enterococcus faecium WCC 0553 assessed as inhibition of bacterial growth by Mueller-Hinton broth based assay; type: functional
Enterococcus faecium [25] = assay: Antibacterial activity against Enterococcus faecium WCC 0499 assessed as inhibition of bacterial growth by Mueller-Hinton broth based assay; type: functional
Enterococcus faecium [26] = assay: Antibacterial activity against wild type Enterococcus faecium ATCC 19434 assessed as inhibition of bacterial growth by Mueller-Hinton broth based assay; type: functional
Enterococcus faecium [27] = assay: Antibacterial activity against Enterococcus faecium WCC 0492 assessed as inhibition of bacterial growth by Mueller-Hinton broth based assay; type: functional
Enterococcus faecium [28] = assay: Antibacterial activity against Enterococcus faecium WCC 0506 assessed as inhibition of bacterial growth by Mueller-Hinton broth based assay; type: functional
Enterococcus faecium [29] = assay: Antibacterial activity against Enterococcus faecium WCC 0587 assessed as inhibition of bacterial growth by Mueller-Hinton broth based assay; type: functional
Enterococcus faecium [30] = assay: Antibacterial activity against Enterococcus faecium WCC 0528 assessed as inhibition of bacterial growth by Mueller-Hinton broth based assay; type: functional
Enterococcus faecium [31] = assay: Antibacterial activity against vancomycin-resistant Enterococcus faecium WCC 0541 assessed as inhibition of bacterial growth by Mueller-Hinton broth based assay; type: functional

CN1C(=O)[C@@H]2NC(=O)[C@@H]3NC(=O)[C@@H](c4ccc(O)cc4)NC(=O)[C@H](NC(=O)C(NC(=O)CCCCCN)c4ccc(O)cc4)Cc4c[nH]c5cc(ccc45)-c4cc3cc(c4O)Oc3ccc(cc3)C[C@H]1C(=O)N[C@@H](C(=O)O)c1ccc(O)c(c1)Oc1ccc2cc1 (some centres not stated)
IC50 at 48 h [1]: > 256 mg/L
IC50 at 1 h [2]: > 256 mg/L
MIC (Staphylococcus aureus): 8 mg/L (≈ 6.48 µM)

CN1C(=O)[C@@H]2NC(=O)[C@@H]3NC(=O)[C@@H](c4ccc(O)cc4)NC(=O)[C@H](NC(=O)C(N)c4ccc(O)cc4)Cc4c[nH]c5cc(ccc45)-c4cc3cc(c4O)Oc3ccc(cc3)C[C@H]1C(=O)N[C@@H](C(=O)NCCCN)c1ccc(O)c(c1)Oc1ccc2cc1 (some centres not stated)
IC50 at 48 h [1]: > 256 mg/L
IC50 at 1 h [2]: > 256 mg/L
MIC (Enterococcus faecalis): 4 mg/L (≈ 3.4 µM)
MIC (Enterococcus faecium [3]): 1 mg/L (≈ 0.849 µM)

CC(=O)NC[C@H]1CN(c2ccc(N3CCOCC3)c(F)c2)C(=O)O1
Activity (Enterococcus faecium [4]): Active
Activity (Enterococcus faecium [5]): Active

CN1C(=O)[C@@H]2NC(=O)[C@@H]3NC(=O)[C@@H](c4ccc(O)cc4)NC(=O)[C@H](NC(=O)Cc4ccc(O)cc4)Cc4c[nH]c5cc(ccc45)-c4cc3cc(c4O)Oc3ccc(cc3)C[C@H]1C(=O)N[C@@H](C(=O)NCCC[N+](C)(C)C)c1ccc(O)c(c1)Oc1ccc2cc1
MIC (Bacillus subtilis): 4 mg/L
MIC [6]: 0.5 mg/L
IC50 at 48 h [1]: > 256 mg/L
IC50 at 1 h [2]: > 256 mg/L
MIC (Staphylococcus aureus): > 128 mg/L
MIC (Enterococcus faecalis): 16 mg/L
MIC (Enterococcus faecium [3]): 4 mg/L

CCCCCCNC(C(=O)N[C@@H]1Cc2c[nH]c3cc(ccc23)-c2cc3cc(c2O)Oc2ccc(cc2)C[C@H]2C(=O)N[C@@H](C(=O)O)c4ccc(O)c(c4)Oc4ccc(cc4)[C@@H](NC(=O)[C@@H]3NC(=O)[C@@H](c3ccc(O)cc3)NC1=O)C(=O)N2C)c1ccc(O)cc1 (some centres not stated)
IC50 at 48 h [1]: > 256 mg/L
IC50 at 1 h [2]: > 256 mg/L
MIC (Enterococcus faecalis): 4 mg/L (≈ 3.32 µM)
MIC (Enterococcus faecium [3]): 4 mg/L (≈ 3.32 µM)

NNC(=O)c1ccncc1 [ISONIAZID]
MIC [7]: > 128 mg/L
MIC [6]: 4 mg/L (≈ 29.2 µM)
MIC [8]: > 128 mg/L
MIC [9]: 4 mg/L (≈ 29.2 µM)
MIC [10]: 0.063 mg/L (≈ 0.459 µM)

CN1C(=O)[C@@H](c2cc(Cl)c(O)c(Cl)c2)NC(=O)[C@@H]2NC(=O)[C@@H](c3cc(Cl)c(O)c(Cl)c3)NC(=O)[C@H](NC(=O)C(=O)c3cc(Cl)c(O)c(Cl)c3)Cc3c[nH]c4cc(ccc34)-c3cc2cc(c3O)Oc2ccc(cc2)C[C@H]1C(=O)N[C@@H](C(=O)O)c1ccc(O)cc1 [ISOCOMPLESTATIN]
MIC [7]: > 128 mg/L
MIC [6]: > 128 mg/L
MIC [8]: > 64 mg/L
MIC [9]: > 128 mg/L
MIC [10]: > 64 mg/L

CN1C(=O)[C@@H]2NC(=O)[C@@H]3NC(=O)[C@@H](c4ccc(O)cc4)NC(=O)[C@H](NC(=O)C(N)c4ccc(O)cc4)Cc4c[nH]c5cc(ccc45)-c4cc3cc(c4O)Oc3ccc(cc3)C[C@H]1C(=O)N[C@@H](C(=O)O)c1ccc(O)c(c1)Oc1ccc2cc1 (some centres not stated)
MIC (Enterococcus faecium [11]): 4 mg/L (≈ 3.57 µM)
MIC (Enterococcus faecium [12]): 8 mg/L (≈ 7.14 µM)
MIC (Enterococcus faecium [13]): 8 mg/L (≈ 7.14 µM)
MIC (Enterococcus faecium [14]): 8 mg/L (≈ 7.14 µM)
MIC (Enterococcus faecium [15]): 8 mg/L (≈ 7.14 µM)
MIC (Enterococcus faecium [16]): 4 mg/L (≈ 3.57 µM)
MIC (Enterococcus gallinarum): 8 mg/L (≈ 7.14 µM)
MIC [6]: 8 mg/L (≈ 7.14 µM)
MIC (Enterococcus faecium [17]): 8 mg/L (≈ 7.14 µM)
MIC [9]: 8 mg/L (≈ 7.14 µM)
MIC (Enterococcus faecium [18]): 8 mg/L (≈ 7.14 µM)
MIC (Enterococcus faecium [19]): 8 mg/L (≈ 7.14 µM)
MIC (Enterococcus faecium [20]): 4 mg/L (≈ 3.57 µM)
MIC (Enterococcus faecium [21]): 8 mg/L (≈ 7.14 µM)
MIC (Enterococcus faecium [22]): 4 mg/L (≈ 3.57 µM)
MIC (Enterococcus faecium [23]): 8 mg/L (≈ 7.14 µM)
MIC (Enterococcus faecium [24]): 8 mg/L (≈ 7.14 µM)
MIC (Enterococcus faecium [25]): 8 mg/L (≈ 7.14 µM)
MIC (Enterococcus faecium [26]): 8 mg/L (≈ 7.14 µM)
MIC (Enterococcus faecium [27]): 8 mg/L (≈ 7.14 µM)
MIC (Enterococcus faecium [28]): 4 mg/L (≈ 3.57 µM)
MIC (Staphylococcus aureus): 8 mg/L (≈ 7.14 µM)
MIC (Enterococcus faecalis): 8 mg/L (≈ 7.14 µM)
MIC (Enterococcus faecium [29]): 8 mg/L (≈ 7.14 µM)
MIC (Enterococcus faecium [3]): 8 mg/L (≈ 7.14 µM)
MIC (Enterococcus faecium [30]): 8 mg/L (≈ 7.14 µM)
MIC (Enterococcus faecium [31]): 8 mg/L (≈ 7.14 µM)
